Most compounds without a hit are left out; they make up all but 2.9% or so of the library.
ADAM17 inh: ADAM17 inhibitors, primary screen, biochemical, QFRET; Disintegrin and metalloproteinase domain-containing protein 17 (Homo sapiens), P78536; recombinant ADAM17, EDANS/DABCYL FRET peptide cleavage; inhibition, % at 6.95 µM; hit rate 0.83% among 370,000;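 active means inhibition above the mean of compounds lying between control limits plus 3 SD, set per campaign, cut at about 8.5% in these data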
Arrestin-AP2 inh: inhibitors of beta-arrestin/AP2 binding, primary screen, biochemical, GPCR trafficking, flow cytometry. hit rate 0.31% among 340,000. FITC-arrestin peptide / GST-AP2 beads; AP2 beta2 appendage carries R879A mutation. inhibition, % at 10 µM. beta-arrestin 1 C-terminal peptide binding to AP2 beta2-adaptin appendage (human);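 active means inhibition above a set limit, near 3 SD of compounds lacking own fluorescence, cut at about 54% in these data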
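Material – AP2 appendage R879A on GSH beads · Buffer or medium – PBS with 0.05% Tween 20 and 0.1% BSA · Probe or stimulus – fluorescein-tagged arrestin peptide at 50 nM final · Incubation – compound with beads 12 min RT, then probe 1 h RT · Detection – high-throughput flow cytometry of beads, ex 488, em 535 nm · Evaluation – percent response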
CaV13 FRET inh: Disruptors of the CACNA1D IQ motif to Ca2+-dependent inactivation inhibitor domain association, primary screening, Förster resonance energy transfer in intact living …; hit rate 0.098% among 340,000; HEK cells, CFP/YFP FRET ICDI-IQ, plate reader, 10 min; percent FRET-ratio fall versus neutral wells; inhibition, % at 12.3 µM;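 active means mean replicate inhibition of at least 30% and at least 1% of replicates passing that level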
FAS TE block: FAS thioesterase domain inhibitors, primary screen, biochemical, fluorescence intensity, uHTS; hit rate 0.67% among 360,000; recombinant FAS-TE, OMFH fluorogenic substrate, fluorescence endpoint; Fatty acid synthase (Homo sapiens), P49327; inhibition, % at 15 µM;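 active means compounds whose normalised, plate-corrected inhibition of enzyme fluorescence in the single-dose primary screen is 50% or more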
ADAM10 inh: human ADAM10 inhibitors, primary screen, biochemical, QFRET, HTS. hit rate 0.62% among 370,000. recombinant ADAM10, EDANS/DABCYL FRET peptide cleavage, 3 h. inhibition, % at 7 µM. AID 720582, 2013. Disintegrin and metalloproteinase domain-containing protein 10 (Homo sapiens), O14672;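 active means inhibition above a per-campaign cutoff equal to the mean of compounds falling between control-based bounds plus 3 SD, cut at about 20% in these data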
Target sequence (O14672 214-748 limits assumed): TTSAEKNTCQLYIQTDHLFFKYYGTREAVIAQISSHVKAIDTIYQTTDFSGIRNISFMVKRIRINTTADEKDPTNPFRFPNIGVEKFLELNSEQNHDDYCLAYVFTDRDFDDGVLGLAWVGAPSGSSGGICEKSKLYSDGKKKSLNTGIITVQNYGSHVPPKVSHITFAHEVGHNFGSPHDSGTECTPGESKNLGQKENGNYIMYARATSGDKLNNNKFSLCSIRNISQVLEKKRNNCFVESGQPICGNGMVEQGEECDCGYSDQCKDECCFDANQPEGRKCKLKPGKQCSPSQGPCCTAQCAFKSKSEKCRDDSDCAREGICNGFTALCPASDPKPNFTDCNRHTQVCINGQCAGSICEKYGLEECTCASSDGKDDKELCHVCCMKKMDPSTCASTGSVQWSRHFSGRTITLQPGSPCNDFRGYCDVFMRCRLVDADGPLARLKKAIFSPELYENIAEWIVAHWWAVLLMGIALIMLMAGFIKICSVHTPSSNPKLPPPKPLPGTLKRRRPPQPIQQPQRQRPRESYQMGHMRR
NRP1-CendR mod: modulators of CendR peptide binding to NRP-1, primary screen, biochemical, fluorescence polarization, uHTS | Neuropilin-1 (Homo sapiens), O14786 | FAM-RPARPAR peptide binding to NRP-1 | inhibition, % at 25 µM | hit rate 0.85% among 360,000 | AID 602438, 2012;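 active means inhibition or corrected inhibition above about 18%, plus a signal ratio from 0.5 to 1.5, limit read from the data, passing the limit was not always enough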
FAS-TE conf: FAS thioesterase domain inhibitors, confirmation, biochemical, fluorescence intensity, single concentration. shares compounds with FAS TE block. recombinant FAS-TE, OMFH fluorogenic substrate. inhibition, % at 15 µM. hit rate 45% among 2,300. AID 624325, 2012;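 active means compounds inhibiting the enzyme by at least 50% at 15 µM in any one of the replicates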
A number is an active result.

What do the screens show for `O=C(CCc1c[nH]c2ccccc12)Nc1ccc(Oc2cccnc2)cc1`?
ADAM17 inh: inactive; ADAM10 inh: inactive

Results for C[C@H](CO)N1C[C@H](C)[C@@H](CN(C)S(=O)(=O)c2cccc(C#N)c2)OCc2cn(nn2)CCCC1=O ?
ADAM17 inh: inactive; CaV13 FRET inh: inactive; FAS TE block: inactive; ADAM10 inh: inactive; NRP1-CendR mod: inactive

How did NC(=O)c1ccc(C(F)(F)F)n(Cc2c(Cl)cccc2Cl)c1=O do in these assays?
ADAM17 inh: inactive; Arrestin-AP2 inh: inactive; CaV13 FRET inh: inactive; FAS TE block: 50; ADAM10 inh: inactive; NRP1-CendR mod: inactive; FAS-TE conf: inactive

How did COC(=O)c1cc([N+](=O)[O-])c(C)c(C)n1 do in these assays?
ADAM17 inh: inactive; CaV13 FRET inh: inactive; FAS TE block: inactive; ADAM10 inh: inactive; NRP1-CendR mod: inactive

What do the screens show for `CC(C)CCSc1nc(N)c(C#N)cc1C#N`?
ADAM17 inh: inactive; Arrestin-AP2 inh: inactive; CaV13 FRET inh: inactive; FAS TE block: 65; ADAM10 inh: inactive; NRP1-CendR mod: inactive; FAS-TE conf: inactive

How did O=C1CN(C(=O)c2cc([N+](=O)[O-])ccc2Cl)C(c2ccccc2)c2cc(F)ccc2N1 (centres undefined) do in these assays?
ADAM17 inh: inactive; Arrestin-AP2 inh: inactive; CaV13 FRET inh: inactive; FAS TE block: 86; ADAM10 inh: inactive; NRP1-CendR mod: inactive; FAS-TE conf: 88

Results for O=C(N/N=C/c1cc([N+](=O)[O-])cc([N+](=O)[O-])c1O)/C(=C\c1cccs1)NC(=O)c1ccccc1 ?
ADAM17 inh: inactive; Arrestin-AP2 inh: inactive; CaV13 FRET inh: inactive; FAS TE block: 75; ADAM10 inh: inactive; NRP1-CendR mod: inactive; FAS-TE conf: 74

Results for COc1ccc(N=C2S/C(=C\c3ccc(N4CCOCC4)o3)C(=O)N2CCc2c[nH]c3ccccc23)cc1 ?
Arrestin-AP2 inh: inactive; FAS TE block: inactive; NRP1-CendR mod: inactive

What do the screens show for `CC1(C(=O)Nc2cccc(Oc3ccccc3)c2)Cc2c(-c3ccccc3)ccnc2O1` (centres undefined)?
ADAM17 inh: inactive; CaV13 FRET inh: inactive; FAS TE block: inactive; ADAM10 inh: inactive; NRP1-CendR mod: inactive

What do the screens show for `O=C(c1cc(-c2cccs2)nc2ccccc12)N1CCN(c2ccccc2)CC1`?
ADAM17 inh: inactive; Arrestin-AP2 inh: inactive; CaV13 FRET inh: inactive; FAS TE block: 50; ADAM10 inh: inactive; NRP1-CendR mod: inactive; FAS-TE conf: inactive

What do the screens show for `CCCn1nc(NC(=O)CC(C)C)c2cc3cccc(C)c3nc21`?
ADAM17 inh: inactive; Arrestin-AP2 inh: inactive; CaV13 FRET inh: inactive; FAS TE block: inactive; ADAM10 inh: inactive; NRP1-CendR mod: inactive

How did COC(=O)C1=C(C)N(C)C(=NCc2ccccc2C(F)(F)F)NC1c1ccc(Cl)cc1 (centres undefined) do in these assays?
ADAM17 inh: inactive; CaV13 FRET inh: inactive; ADAM10 inh: inactive

What do the screens show for `O=S1(=O)c2ccc(N3CCC[C@@H]3CO)cc2OCCCN1C1CC1`?
ADAM17 inh: inactive; ADAM10 inh: inactive

How did Cc1cc(OCC(=O)OCC(=O)c2ccc[nH]2)ccc1Cl do in these assays?
ADAM17 inh: inactive; Arrestin-AP2 inh: inactive; CaV13 FRET inh: inactive; FAS TE block: inactive; ADAM10 inh: inactive; NRP1-CendR mod: inactive
